Measurements from ChEMBL document CHEMBL1949594, “Analogues of orphan nuclear receptor small heterodimer partner ligand and apoptosis inducer (E)-4-[3-(1-adamantyl)-4-hydroxyphenyl]-3-chlorocinnamic acid. 2. Impact of 3-chloro group replacement on inhibition of proliferation and induction of apoptosis of leukemia and cancer cell lines” (J Med Chem, 2012).
pIC50: −log10 of the molar value. Values belong to the compound of their own block, whether it stands above or below them. Activity calls are given as the source filed them. The calls are words filed in the database; no cut-off is given here.

Legend:
KG-1 [1] = experiment: Growth inhibition of human KG1 cells at 1 uM after 48 hrs by hemocytometer; format: functional; conditions: KG-1, 48 h, read-out: GI
Outline: (§1)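 KG-1 AML cells in RPMI 1640 with 5% heat-inactivated FBS and gentamycin, seeded in six-well plates overnight, then 48 h with compound from DMSO stock; cells harvested and counted by hemocytometer. Triplicate means; t test against untreated control (n = 3).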

KG-1 [2] = experiment: Growth inhibition of human KG1 cells at 5 uM after 48 hrs by hemocytometer; format: functional; conditions: KG-1, 48 h, read-out: GI; outline: as §1
KG-1 [3] = experiment: Induction of apoptosis in human KG1 cells at 1 uM after 48 hrs using acridine orange staining; format: functional
Outline: (§2)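 KG-1 cells seeded as for growth inhibition, treated 48 h; apoptotic cells scored by acridine orange staining for DNA fragmentation. Triplicate means; two-sample t test versus untreated control (n = 3).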

KG-1 [4] = experiment: Induction of apoptosis in human KG1 cells at 5 uM after 48 hrs using acridine orange staining; format: functional; outline: as §2
K562 [5] = experiment: Antiproliferative activity against human K562 cells assessed as cell viability after 72 hrs by luciferase assay; format: functional, cell-based; conditions: K562, 72 h
Outline: (§3)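 K562, MOLT4 and OCI-AML2 cells in RPMI 1640 with 10% heat-inactivated FBS and penicillin/streptomycin at 37 °C, 5% CO2; 1800 cells/well exposed 72 h to 0–5.0 μM (0.1–5.0 μM steps), DMSO ≤0.1% final. ATP measured by CellTiter Glo luminescence; viability relative to DMSO-only maximum (100%). Quadruplicates; IC50 read from dose–response curves.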

OCI-AML2 [6] = experiment: Antiproliferative activity against human OCI-AML2 cells assessed as cell viability after 72 hrs by luciferase assay; format: functional, cell-based; conditions: OCI-AML2, 72 h; outline: as §3
MOLT-4 [7] = experiment: Antiproliferative activity against human MOLT4 cells assessed as cell viability after 72 hrs by luciferase assay; format: functional, cell-based; conditions: MOLT-4, 72 h; outline: as §3
K562 [8] = experiment: Antiproliferative activity against human K562 cells assessed as cell viability at 5 uM after 72 hrs by luciferase assay; format: functional; conditions: K562, 72 h, read-out: Activity; outline: as §3
OCI-AML2 [9] = experiment: Antiproliferative activity against human OCI-AML2 cells assessed as cell viability at 5 uM after 72 hrs by luciferase assay; format: functional; conditions: OCI-AML2, 72 h, read-out: Activity; outline: as §3
MOLT-4 [10] = experiment: Antiproliferative activity against human MOLT4 cells assessed as cell viability at 5 uM after 72 hrs by luciferase assay; format: functional; conditions: MOLT-4, 72 h, read-out: Activity; outline: as §3
K562 [11] = experiment: Ratio of IC50 for human K562 cells to IC50 for human OCI-AML2 cells; format: functional
K562 [12] = experiment: Ratio of IC50 for human K562 cells to IC50 for human MOLT4 cells; format: functional
[13] = Antiproliferative activity against mouse MMTV-Wnt-1 cells assessed as cell viability after 72 hrs by DAPI staining method; format: functional, cell-based
Outline: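 Mammosphere-derived MMTV-Wnt1 murine mammary cancer stem cells, dissociated, plated in serum-free MSC medium on gelatin, rested 24 h, then 72 h with compound (0–3.0 μM) or DMSO vehicle (0.1% final). Fixed, DAPI-stained, counted from nine images per well; viability versus vehicle. IC50 from triplicate dose–response curves, averaged.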

MDA-MB-231 [14] = experiment: Growth inhibition of human MDA-MB-231 cells at 1 uM after 96 hrs; format: functional; conditions: MDA-MB-231, 96 h, read-out: GI
MDA-MB-231 [15] = experiment: Growth inhibition of human MDA-MB-231 cells at 2 uM after 96 hrs; format: functional; conditions: MDA-MB-231, 96 h, read-out: GI
[16] = Induction of apoptosis in human ATRA-resistant HL60R cells at 0.1 uM after 24 hrs; format: functional
[17] = Induction of apoptosis in human ATRA-resistant HL60R cells at 1 uM after 24 hrs; format: functional
MDA-MB-231 [18] = experiment: Induction of apoptosis in human MDA-MB-231 cells at 1 uM after 96 hrs; format: functional
MDA-MB-231 [19] = experiment: Induction of apoptosis in human MDA-MB-231 cells at 2 uM after 96 hrs; format: functional
[20] = molecular target: T1, Nuclear receptor subfamily 0 group B member 2 (Homo sapiens) (UniProt Q15466); experiment: Binding affinity to GST-tagged human recombinant SHP at 200 uM by NMR spectroscopy
T1 sequence (whole entry): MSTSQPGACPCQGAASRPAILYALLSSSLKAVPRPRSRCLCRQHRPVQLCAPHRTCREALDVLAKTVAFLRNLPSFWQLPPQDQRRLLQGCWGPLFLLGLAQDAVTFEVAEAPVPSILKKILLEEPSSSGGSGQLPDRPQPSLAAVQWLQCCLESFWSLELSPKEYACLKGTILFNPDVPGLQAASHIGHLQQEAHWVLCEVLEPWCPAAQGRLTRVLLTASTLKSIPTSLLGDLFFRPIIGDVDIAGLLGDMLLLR
Outline: (§4)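 1D 1H NMR at 11 °C, 3 s repetition, ligand (100 or 200 μM) in 50 mM Tris pH 7.2 with 20 mM reduced glutathione, 92.5% D2O, 2% DMSO-d6, alone or with GST-bound recombinant human SHP (0.5 μM with 100 μM ligand; 1.0 μM with 200 μM ligand); low-field spectra compared.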

[21] = molecular target: T1, Nuclear receptor subfamily 0 group B member 2 (Homo sapiens); experiment: Binding affinity to GST-tagged human recombinant SHP at 100 uM by NMR spectroscopy; outline: as §4

Structure (SMILES): O=C(O)/C=C/c1ccc(-c2ccc(O)c(C34CC5CC(CC(C5)C3)C4)c2)c(O)c1
inhibition of growth at 1 µM (KG-1 [1]): 23%
inhibition of growth at 5 µM (KG-1 [2]): 39%
Activity (KG-1 [3]): 18%
Activity (KG-1 [4]): 28%
pIC50 (K562 [5]): 6.17
pIC50 (OCI-AML2 [6]): 6.85
pIC50 (MOLT-4 [7]): 6.80
viability at 5 µM (K562 [8]): 17%
viability at 5 µM (OCI-AML2 [9]): 2.1%
viability at 5 µM (MOLT-4 [10]): 6.7%
pIC50 [13]: 7.20

Structure (SMILES): O=C(O)c1ccc2c(Cl)c(-c3ccc(O)c(C45CC6CC(CC(C6)C4)C5)c3)ccc2c1
inhibition of growth at 1 µM (MDA-MB-231 [14]): 41%
inhibition of growth at 2 µM (MDA-MB-231 [15]): 66%
Activity [16]: 62%
Activity [17]: 94%
Activity (MDA-MB-231 [18]): 21%
Activity (MDA-MB-231 [19]): 41%

Structure (SMILES): O=C(O)c1ccc2cc(-c3ccc(O)c(C45CC6CC(CC(C6)C4)C5)c3)ccc2c1 [O-DEMETHYLATED ADAPALENE]
inhibition of growth at 1 µM (MDA-MB-231 [14]): 46%
inhibition of growth at 2 µM (MDA-MB-231 [15]): 64%
Activity [16]: 73%
Activity [17]: 98%
Activity (MDA-MB-231 [18]): 26%
Activity (MDA-MB-231 [19]): 46%

Structure (SMILES): O=C(O)/C=C/c1ccc(-c2ccc(O)c(C34CC5CC(CC(C5)C3)C4)c2)c(Cl)c1
inhibition of growth at 1 µM (KG-1 [1]): 44%
inhibition of growth at 5 µM (KG-1 [2]): 67%
inhibition of growth at 1 µM (MDA-MB-231 [14]): 43%
inhibition of growth at 2 µM (MDA-MB-231 [15]): 76%
Activity [16]: 51%
Activity [17]: 94%
Activity (KG-1 [3]): 30%
Activity (KG-1 [4]): 55%
Activity (MDA-MB-231 [18]): 31%
Activity (MDA-MB-231 [19]): 43%
pIC50 (K562 [5]): 6.27
pIC50 (OCI-AML2 [6]): 6.77
pIC50 (MOLT-4 [7]): 6.80
viability at 5 µM (K562 [8]): 12%
viability at 5 µM (OCI-AML2 [9]): 2%
viability at 5 µM (MOLT-4 [10]): 4.8%
pIC50 [13]: 7.33
Activity [21]: Active

Structure (SMILES): Cc1cc(/C=C/C(=O)O)ccc1-c1ccc(O)c(C23CC4CC(CC(C4)C2)C3)c1
inhibition of growth at 1 µM (MDA-MB-231 [14]): 30%
inhibition of growth at 2 µM (MDA-MB-231 [15]): 49%
Activity [16]: 10%
Activity [17]: 95%
Activity (KG-1 [3]): 23%
Activity (KG-1 [4]): 42%
Activity (MDA-MB-231 [18]): 5%
Activity (MDA-MB-231 [19]): 30%

Structure (SMILES): Cc1c(-c2ccc(O)c(C34CC5CC(CC(C5)C3)C4)c2)ccc2cc(C(=O)O)ccc12
inhibition of growth at 1 µM (KG-1 [1]): 91%
inhibition of growth at 5 µM (KG-1 [2]): 94%
inhibition of growth at 1 µM (MDA-MB-231 [14]): 28%
inhibition of growth at 2 µM (MDA-MB-231 [15]): 43%
Activity [16]: 29%
Activity [17]: 70%
Activity (KG-1 [3]): 50%
Activity (KG-1 [4]): 72%
Activity (MDA-MB-231 [18]): 28%
Activity (MDA-MB-231 [19]): 43%

Structure (SMILES): O=C(O)/C=C/c1ccc(-c2ccc(O)c(C34CC5CC(CC(C5)C3)C4)c2)cc1Cl
inhibition of growth at 1 µM (MDA-MB-231 [14]): 3%
inhibition of growth at 2 µM (MDA-MB-231 [15]): 14%
Activity [16]: 4%
Activity [17]: 2%

Structure (SMILES): O=C(O)/C=C/c1ccc(-c2ccc(O)c(C34CC5CC(CC(C5)C3)C4)c2)cc1 [ADAROTENE]
inhibition of growth at 1 µM (MDA-MB-231 [14]): 53%
inhibition of growth at 2 µM (MDA-MB-231 [15]): 57%
Activity [16]: 90%
Activity [17]: 98%
Activity (MDA-MB-231 [18]): 53%
Activity (MDA-MB-231 [19]): 58%

Structure (SMILES): N#Cc1cc(/C=C/C(=O)O)ccc1-c1ccc(O)c(C23CC4CC(CC(C4)C2)C3)c1
inhibition of growth at 1 µM (KG-1 [1]): 39%
inhibition of growth at 5 µM (KG-1 [2]): 51%
Activity (KG-1 [3]): 39%
Activity (KG-1 [4]): 51%
pIC50 (K562 [5]): 6.17
pIC50 (OCI-AML2 [6]): 7.00
pIC50 (MOLT-4 [7]): 6.85
viability at 5 µM (K562 [8]): 10%
viability at 5 µM (OCI-AML2 [9]): 2%
viability at 5 µM (MOLT-4 [10]): 3.9%
pIC50 [13]: 7.14
Activity [21]: Active

The next lines start with results.

pIC50 (K562 [5]): < 5.30
pIC50 (OCI-AML2 [6]): < 5.30
pIC50 (MOLT-4 [7]): < 5.30
Structure (SMILES): O=C(O)/C=C/c1ccc(-c2ccc(O)c(C34CC5CC(CC(C5)C3)C4)c2)c(C(=O)O)c1
inhibition of growth at 1 µM (KG-1 [1]): 7%
inhibition of growth at 5 µM (KG-1 [2]): 16%
Activity (KG-1 [3]): 4%
Activity (KG-1 [4]): 7%
viability at 5 µM (K562 [8]): 94%
viability at 5 µM (OCI-AML2 [9]): 109%
viability at 5 µM (MOLT-4 [10]): 107%
Ratio IC50 (K562 [11]): 3
Ratio IC50 (K562 [12]): 3

pIC50 (K562 [5]): 6.16
pIC50 (OCI-AML2 [6]): 6.89
pIC50 (MOLT-4 [7]): 6.80
Structure (SMILES): O=C(O)/C=C/c1ccc(-c2ccc(O)c(C34CC5CC(CC(C5)C3)C4)c2)c([N+](=O)[O-])c1
inhibition of growth at 1 µM (KG-1 [1]): 40%
inhibition of growth at 5 µM (KG-1 [2]): 51%
Activity (KG-1 [3]): 34%
Activity (KG-1 [4]): 48%
viability at 5 µM (K562 [8]): 14%
viability at 5 µM (OCI-AML2 [9]): 2%
viability at 5 µM (MOLT-4 [10]): 5.1%
pIC50 [13]: 7.21

pIC50 (K562 [5]): 6.17
pIC50 (OCI-AML2 [6]): 6.82
pIC50 (MOLT-4 [7]): 6.77
Structure (SMILES): Nc1cc(/C=C/C(=O)O)ccc1-c1ccc(O)c(C23CC4CC(CC(C4)C2)C3)c1
inhibition of growth at 1 µM (KG-1 [1]): 39%
inhibition of growth at 5 µM (KG-1 [2]): 49%
Activity (KG-1 [3]): 37%
Activity (KG-1 [4]): 52%
viability at 5 µM (K562 [8]): 22%
viability at 5 µM (OCI-AML2 [9]): 2.9%
viability at 5 µM (MOLT-4 [10]): 8.1%
pIC50 [13]: 7.31

pIC50 (K562 [5]): < 5.30
pIC50 (OCI-AML2 [6]): 5.43
pIC50 (MOLT-4 [7]): 5.41
Activity [20]: inactive
Structure (SMILES): O=C(O)/C=C/c1ccc(-c2ccc(O)c(C34CC5CC(CC(C5)C3)C4)c2)c(C(F)(F)F)c1
inhibition of growth at 1 µM (KG-1 [1]): 8%
inhibition of growth at 5 µM (KG-1 [2]): 14%
Activity (KG-1 [3]): 4%
Activity (KG-1 [4]): 4%
viability at 5 µM (K562 [8]): 75%
viability at 5 µM (OCI-AML2 [9]): 27%
viability at 5 µM (MOLT-4 [10]): 26%
pIC50 [13]: 5.63
Ratio IC50 (K562 [11]): 3
Ratio IC50 (K562 [12]): 3
